For three compounds, IC50, inhibition and GI50 results are on record in ChEMBL document CHEMBL2010709, “Pinophilins A and B, inhibitors of mammalian A-, B-, and Y-family DNA polymerases and human cancer cell proliferation” (J Nat Prod, 2012).

Calls of active or inactive are those of the source. No cut-off for these calls is given here.

Usually IC50 stands for the point on the concentration scale where inhibition reaches its midpoint. In general, GI50 refers to the concentration at which growth is held to half of that of the control. Higher therefore signals lower sensitivity of the cells.

Series [1] is described as follows: Inhibition of cauliflower DNA polymerase alpha assessed as inhibition of incorporation of dTTP into poly(dA)/oligo(dT)18 after 60 mins. Also on record: species or system Brassica oleracea var. botrytis. Summed up:
(§1)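 Compound in DMSO was sonicated for 30 s, then held with enzyme (0.05 units final) at 0 °C for 10 min in 50 mM Tris-HCl pH 7.5, 1 mM DTT, 50% glycerol, 0.1 mM EDTA. The mixture was added to the standard reaction mix with poly(dA)/oligo(dT)18 (A/T = 2/1) and dTTP, 37 °C, 60 min. Activity was relative to no-inhibitor control; mean ± SE, three independent experiments.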

For the next series, the target named is Deoxyribonuclease-1 (Bos taurus, UniProt P00639). As to the kind of experiment: Inhibition of bovine deoxyribonuclease 1 using [3H]-labelled DNA after 30 mins by agarose gel electrophoresis.
Series [2] has as its target T1, DNA-directed DNA polymerase (Enterobacteria phage T4, UniProt P04415).
T1 sequence (P04415 whole entry): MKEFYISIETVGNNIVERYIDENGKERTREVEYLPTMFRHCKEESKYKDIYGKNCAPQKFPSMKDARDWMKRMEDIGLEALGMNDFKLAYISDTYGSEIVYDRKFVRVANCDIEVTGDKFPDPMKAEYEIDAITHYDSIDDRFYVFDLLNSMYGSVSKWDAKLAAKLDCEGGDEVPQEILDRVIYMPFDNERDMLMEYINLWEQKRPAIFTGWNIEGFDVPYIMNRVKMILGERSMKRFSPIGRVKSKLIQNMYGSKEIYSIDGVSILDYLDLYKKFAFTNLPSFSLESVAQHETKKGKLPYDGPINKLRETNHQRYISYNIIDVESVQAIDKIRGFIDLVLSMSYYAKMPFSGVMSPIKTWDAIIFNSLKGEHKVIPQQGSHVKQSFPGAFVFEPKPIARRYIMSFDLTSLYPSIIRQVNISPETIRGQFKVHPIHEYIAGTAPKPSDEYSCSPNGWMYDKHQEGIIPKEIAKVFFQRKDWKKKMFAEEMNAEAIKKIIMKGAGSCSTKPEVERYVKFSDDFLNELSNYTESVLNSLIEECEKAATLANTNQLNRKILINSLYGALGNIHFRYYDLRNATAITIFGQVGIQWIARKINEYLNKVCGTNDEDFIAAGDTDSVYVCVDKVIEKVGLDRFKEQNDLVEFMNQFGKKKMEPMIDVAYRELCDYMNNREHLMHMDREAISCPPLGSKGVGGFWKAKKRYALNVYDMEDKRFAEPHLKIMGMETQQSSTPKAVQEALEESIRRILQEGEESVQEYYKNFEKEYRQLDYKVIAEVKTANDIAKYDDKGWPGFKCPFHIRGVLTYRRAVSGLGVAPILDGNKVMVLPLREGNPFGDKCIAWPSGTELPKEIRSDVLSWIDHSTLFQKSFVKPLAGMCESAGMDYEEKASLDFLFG
As to the kind of experiment: Inhibition of T4 bacteriophage DNA polymerase assessed as inhibition of incorporation of dTTP into poly(dA)/oligo(dT)18 after 60 mins. Set-up: species or system Tequatrovirus T4. Summed up: as §1

A further series relates to Tequatrovirus T4. Briefly: Inhibition of T4 bacteriophage DNA polymerase assessed as inhibition of incorporation of dTTP into activated DNA primer after 60 mins.
The target of a further series is T2, DNA polymerase kappa (Homo sapiens, UniProt Q9UBT6).
T2 sequence (Q9UBT6 whole entry): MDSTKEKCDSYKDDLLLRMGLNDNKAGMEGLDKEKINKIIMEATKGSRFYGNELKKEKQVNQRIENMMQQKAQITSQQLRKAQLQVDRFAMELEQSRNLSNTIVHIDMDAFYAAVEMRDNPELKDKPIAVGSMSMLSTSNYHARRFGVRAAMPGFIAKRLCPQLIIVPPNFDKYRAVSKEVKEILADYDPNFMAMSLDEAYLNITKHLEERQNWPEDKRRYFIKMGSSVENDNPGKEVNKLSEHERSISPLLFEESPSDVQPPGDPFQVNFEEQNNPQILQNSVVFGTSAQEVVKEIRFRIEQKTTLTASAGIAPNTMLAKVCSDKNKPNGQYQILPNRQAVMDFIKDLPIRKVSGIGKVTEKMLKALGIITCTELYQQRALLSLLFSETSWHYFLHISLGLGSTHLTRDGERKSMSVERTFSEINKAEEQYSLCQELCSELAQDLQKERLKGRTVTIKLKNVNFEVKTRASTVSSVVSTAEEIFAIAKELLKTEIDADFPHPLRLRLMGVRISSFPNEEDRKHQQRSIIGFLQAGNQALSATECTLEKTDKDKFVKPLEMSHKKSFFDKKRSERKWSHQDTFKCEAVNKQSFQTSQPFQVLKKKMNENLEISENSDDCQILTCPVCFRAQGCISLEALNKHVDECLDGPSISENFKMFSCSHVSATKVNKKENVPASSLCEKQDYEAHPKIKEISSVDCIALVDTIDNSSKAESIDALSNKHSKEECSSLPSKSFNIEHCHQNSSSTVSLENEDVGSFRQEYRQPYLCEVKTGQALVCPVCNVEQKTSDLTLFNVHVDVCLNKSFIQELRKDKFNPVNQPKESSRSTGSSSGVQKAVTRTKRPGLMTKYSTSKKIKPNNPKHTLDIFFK
Briefly: Inhibition of human C-terminal-His6-tagged DNA polymerase kappa expressed in Escherichia coli assessed as inhibition of incorporation of dTTP into poly(dA)/oligo(dT)18 after 60 mins. Summed up: as §1

Series [3] is described as follows: Growth inhibition of HDF cells after 72 hrs by WST-1 assay. The series is classed as cell-based. Conditions: human. Summed up:
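Normal cells (HDF, HUVEC) were grown in Eagle's MEM with 4.5 g/L glucose, 10% FCS, 5 mM L-glutamine and penicillin/streptomycin, 37 °C, 5% CO2. Cells were seeded at 1 × 10^4 per well, cultured 12 h, then exposed to compound (0.5% DMSO final) for 72 h. Viability was read by WST-1 at 450/630 nm. GI50 given as mean ± SE of five experiments.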
In general terms: Tetrazolium dyes change colour on reduction, which living cells bring about.

Chain of Deoxyribonuclease-1 (P00639 whole entry): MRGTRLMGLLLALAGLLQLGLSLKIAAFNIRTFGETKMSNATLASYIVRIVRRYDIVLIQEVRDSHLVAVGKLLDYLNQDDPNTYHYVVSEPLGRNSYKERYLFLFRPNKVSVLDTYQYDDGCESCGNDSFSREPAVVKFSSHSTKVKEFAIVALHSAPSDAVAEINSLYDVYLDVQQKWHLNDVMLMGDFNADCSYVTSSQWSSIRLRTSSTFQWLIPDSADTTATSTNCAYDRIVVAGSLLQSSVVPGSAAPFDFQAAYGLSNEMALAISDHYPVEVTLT

Consider `C/C=C/C1=CC2=CC(=O)[C@@](C)(O)[C@@H](OC(=O)c3c(C)cc(O)cc3O)[C@@H]2CO1`, for which the IC50 was more than 200 µM in series [1], more than 200 µM against Deoxyribonuclease-1, more than 200 µM in series [2] and 59.8 µM on DNA polymerase kappa. In addition, the inhibition result in the series on Tequatrovirus T4 is “inactive”. Also, the 50% growth inhibitory concentration (GI50) at 72 h in series [3] was more than 200 µM.

For the compound `C/C=C/C1=CC2=CC(=O)[C@@](C)(OC(=O)c3c(C)cc(O)cc3O)[C@@H](O)[C@@H]2CO1` [PINOPHILIN A], the 50% inhibitory concentration (IC50) is more than 200 µM in series [1], more than 200 µM against Deoxyribonuclease-1, more than 200 µM in series [2] and 48.6 µM on DNA polymerase kappa. In addition, the inhibition entry in the series on Tequatrovirus T4 was “inactive”. The same compound yielded a GI50 at 72 h in series [3] of more than 200 µM.

Take `Cc1cc(O)cc(O)c1C(=O)O[C@H]1[C@@H]2COC(/C=C/CO)=CC2=CC(=O)[C@@]1(C)O` [PINOPHILIN B]: the IC50 in series [1] is more than 200 µM; at Deoxyribonuclease-1, more than 200 µM; in series [2] it was more than 200 µM; at DNA polymerase kappa, 88.9 µM. Further, the inhibition entry in the series on Tequatrovirus T4 was “inactive”. For the same compound, the 50% growth inhibitory concentration (GI50) at 72 h in series [3] was more than 200 µM.
